Read-outs that look alike come from different tables or passages of the source. Where no end group is shown, it is not given here. FAM = fluorescein amidite
Columns and labels:
HT1080 cells = assay: Clonogenic survival assay in HT1080 cells with cisplatin; type: cell-based, human; conditions: cisplatin 0.6 μM, 4 or 5 1.5 μM, alone
Procedure, shortened: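 HT1080 cells in RPMI 1640 with 10% FBS and 1% penicillin/streptomycin at 37°C, 5% CO₂. Seeded at 600 cells/well in 6-well plates and left overnight. […] Fixed in methanol/acetic acid and Coomassie-stained. Colonies of ≥40 cells counted relative to DMSO controls; Student t-test.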

[1] = tested on: HPRT gene mutation frequency in HT1080 cells; assay: HPRT mutagenesis assay in HT1080 cells; type: cell-based, human; conditions: cisplatin alone 0.6 μM
[2] = tested on: wild-type (WT) mouse embryonic fibroblasts (MEFs); assay: Clonogenic survival assay in WT MEFs with cisplatin; type: cell-based; conditions: cisplatin 0.6 μM, 4 or 5 1.5 μM, alone
Procedure, shortened: (§1)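 Wild-type or Rev1⁻/⁻ mouse embryonic fibroblasts in DMEM with 10% FBS and 1% penicillin/streptomycin at 37°C, 5% CO₂. Seeded at 600 cells/well and left overnight. […] Colonies of ≥40 cells Coomassie-counted and expressed relative to DMSO controls. Two experiments, each in triplicate.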

[3] = tested on: Rev1^−/− mouse embryonic fibroblasts (MEFs); assay: Clonogenic survival assay in Rev1−/− MEFs with cisplatin; type: cell-based; conditions: cisplatin 0.6 μM alone
Procedure, shortened: as §1

[4] = target: T1, C-terminal domain from human Rev1 (Rev1-CT) (human, UniProt Q9UBZ9 1158-1251); assay: fluorescence polarisation
T1 sequence (looked up): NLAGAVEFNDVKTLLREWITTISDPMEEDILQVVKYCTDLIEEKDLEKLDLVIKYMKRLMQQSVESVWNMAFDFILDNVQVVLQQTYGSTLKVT

[5] = target: T1, C-terminal domain from human Rev1 …; assay: fluorescence polarisation; remark: listed apart in the source
[6] = target: T1, C-terminal domain from human Rev1 …; assay: SEC

## N.N.[Cl][Pt][Cl] [cisplatin]
HT1080 cells
  Colony formation of HT1080 cells, single agent: minimal effect on colony formation
[1]
  Increase in HPRT mutations compared to non-treated cells: approximately 1.9 fold
[2]
  Clonogenic growth of WT MEFs, single agent: minimal effect on clonogenic growth
[3]
  Sensitivity of Rev1−/− MEFs to cisplatin compared with WT MEFs: significantly more sensitive

## EMSHKKSFFDKKRSER (peptide, UniProt Q9UBT6 560-575, looked up) [unlabeled Polκ-RIR]
[4]
  IC50: 6.6 ± 0.1 µM
[5]
  IC50: 7.3 ± 1.4 µM

## {FAM}-EMSHKKSFFDKKRSER (peptide, UniProt Q9UBT6 560-575, looked up)
[6]
  binding result: binds

Reference: paper PMC5992617 (ACS chemical biology, 2017)
